Assay [1] can be described thus: Displacement of [3H]-DTG from sigma 2-type opioid receptor in rat liver membrane in presence of (+)-pentazocine. Format: cell membranes. The procedure, abridged:
(§1)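 Radioligand displacement run by previously published methods, EBP per Moebius and σ1/σ2 per Matsumoto. Tissues from male Dunkin guinea pigs and Wistar Hannover rats (250–300 g). IC50 from six to nine drug concentrations in two or three experiments, samples in duplicate.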

Assay [2] concerns the target Sigma non-opioid intracellular receptor 1 (Cavia porcellus, UniProt Q60492). Kind of assay: Displacement of [3H](+)-pentazocine from sigma 1 receptor in guinea pig brain membrane without cerebellum. Format: cell membranes. An outline of the steps:
as §1
Background: In a radioligand displacement assay an active substance lowers the binding of a labelled ligand.

Assay [3] addresses T1, Adrenergic receptor alpha-1 (Rattus norvegicus, UniProt P15823+P23944+P43140).
T1 sequence (P15823 whole entry): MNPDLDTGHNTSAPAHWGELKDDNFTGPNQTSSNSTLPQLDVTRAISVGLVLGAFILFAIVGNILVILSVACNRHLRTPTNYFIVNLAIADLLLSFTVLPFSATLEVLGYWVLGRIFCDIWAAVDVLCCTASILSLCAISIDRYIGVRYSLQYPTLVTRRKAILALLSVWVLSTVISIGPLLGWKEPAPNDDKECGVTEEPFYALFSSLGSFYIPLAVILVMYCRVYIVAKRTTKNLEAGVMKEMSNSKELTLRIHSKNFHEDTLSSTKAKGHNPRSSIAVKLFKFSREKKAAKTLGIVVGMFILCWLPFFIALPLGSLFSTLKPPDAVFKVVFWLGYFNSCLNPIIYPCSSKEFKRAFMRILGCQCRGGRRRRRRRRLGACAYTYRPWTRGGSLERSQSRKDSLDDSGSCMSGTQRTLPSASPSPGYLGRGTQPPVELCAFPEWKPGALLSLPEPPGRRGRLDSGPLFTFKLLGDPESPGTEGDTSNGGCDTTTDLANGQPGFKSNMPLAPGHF
T1 sequence (P23944 whole entry): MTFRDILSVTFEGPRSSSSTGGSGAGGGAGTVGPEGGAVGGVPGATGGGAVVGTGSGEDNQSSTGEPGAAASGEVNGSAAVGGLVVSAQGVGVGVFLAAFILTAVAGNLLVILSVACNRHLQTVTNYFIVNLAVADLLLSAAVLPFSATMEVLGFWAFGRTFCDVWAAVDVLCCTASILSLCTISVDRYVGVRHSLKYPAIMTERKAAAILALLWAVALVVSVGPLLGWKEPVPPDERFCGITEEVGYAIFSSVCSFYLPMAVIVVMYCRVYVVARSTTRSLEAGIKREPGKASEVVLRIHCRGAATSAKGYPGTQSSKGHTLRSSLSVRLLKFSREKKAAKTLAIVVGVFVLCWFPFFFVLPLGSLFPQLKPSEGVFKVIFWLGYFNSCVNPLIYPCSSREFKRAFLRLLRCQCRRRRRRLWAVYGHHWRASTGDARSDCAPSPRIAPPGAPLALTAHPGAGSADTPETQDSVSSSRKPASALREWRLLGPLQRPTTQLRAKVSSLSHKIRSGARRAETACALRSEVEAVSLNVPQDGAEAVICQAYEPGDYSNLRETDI
T1 sequence (P43140 whole entry): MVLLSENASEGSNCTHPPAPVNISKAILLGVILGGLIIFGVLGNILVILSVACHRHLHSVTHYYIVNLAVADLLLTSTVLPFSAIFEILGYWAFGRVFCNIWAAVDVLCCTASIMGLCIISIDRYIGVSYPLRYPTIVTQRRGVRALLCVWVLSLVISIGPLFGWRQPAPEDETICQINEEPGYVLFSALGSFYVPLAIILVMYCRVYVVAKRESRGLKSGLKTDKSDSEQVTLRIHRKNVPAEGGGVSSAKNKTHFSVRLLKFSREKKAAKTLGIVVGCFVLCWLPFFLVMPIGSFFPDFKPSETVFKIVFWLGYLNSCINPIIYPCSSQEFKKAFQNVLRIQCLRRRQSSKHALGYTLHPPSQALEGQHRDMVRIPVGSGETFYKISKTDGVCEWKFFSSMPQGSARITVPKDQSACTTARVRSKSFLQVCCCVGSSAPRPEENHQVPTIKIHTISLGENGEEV
Kind of assay: Displacement of [3H]prazosin from adrenergic alpha1 receptor in rat cortical membrane. Format: cell membranes.

The next assay is filed under the species Cavia porcellus. Kind of assay: Selectivity ratio of Ki for sigma 1 receptor in guinea pig brain membrane without cerebellum to Ki for EBP in guinea pig liver membrane. Format: cell membranes.
In assay [4] the test system is PC-3. The assay is described as follows: Cytotoxicity against human PC3 cells assessed as LDH release at 100 uM after 24 hrs relative to untreated control. The class given is functional. An outline of the steps: (§2)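 PC-3 cells exposed to test compound for 24 h at 37 °C, 5% CO2. LDH release into the medium was measured fluorimetrically (ex 560/em 590 nm) after 10 min with substrate mix at room temperature, then stop solution. Total LDH taken from lysed untreated wells. % cytotoxicity = 100 × (treated medium LDH − background)/(total LDH − background).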
(In general: LDH in the medium is a marker of cell lysis.)

Assay [5] deals with T2, 5-hydroxytryptamine receptor 1A (Rattus norvegicus, UniProt P19327).
T2 sequence (P19327 whole entry): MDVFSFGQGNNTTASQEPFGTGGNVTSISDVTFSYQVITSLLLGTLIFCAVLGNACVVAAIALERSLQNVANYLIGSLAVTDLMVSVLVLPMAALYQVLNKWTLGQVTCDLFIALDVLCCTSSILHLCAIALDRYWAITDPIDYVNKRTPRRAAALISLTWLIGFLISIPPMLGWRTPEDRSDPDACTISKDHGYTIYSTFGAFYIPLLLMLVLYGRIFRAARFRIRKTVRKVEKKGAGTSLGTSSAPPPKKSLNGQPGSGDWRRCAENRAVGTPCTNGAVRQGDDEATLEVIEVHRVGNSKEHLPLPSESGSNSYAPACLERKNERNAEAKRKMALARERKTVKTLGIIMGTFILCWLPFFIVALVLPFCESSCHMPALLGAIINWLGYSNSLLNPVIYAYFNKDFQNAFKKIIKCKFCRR
Kind of assay: Displacement of [3H]8OH-DPAT from 5HT1A receptor in rat hippocampal membrane. The class given is cell membranes, Hippocampus.

In the next assay the target is D(2) dopamine receptor (Rattus norvegicus, UniProt P61169). Kind of assay: Displacement of [3H]spiroperidol from dopamine D2 receptor in rat striatal membrane. Format: cell membranes, Striatum.
D(2) dopamine receptor, sequence (P61169 whole entry): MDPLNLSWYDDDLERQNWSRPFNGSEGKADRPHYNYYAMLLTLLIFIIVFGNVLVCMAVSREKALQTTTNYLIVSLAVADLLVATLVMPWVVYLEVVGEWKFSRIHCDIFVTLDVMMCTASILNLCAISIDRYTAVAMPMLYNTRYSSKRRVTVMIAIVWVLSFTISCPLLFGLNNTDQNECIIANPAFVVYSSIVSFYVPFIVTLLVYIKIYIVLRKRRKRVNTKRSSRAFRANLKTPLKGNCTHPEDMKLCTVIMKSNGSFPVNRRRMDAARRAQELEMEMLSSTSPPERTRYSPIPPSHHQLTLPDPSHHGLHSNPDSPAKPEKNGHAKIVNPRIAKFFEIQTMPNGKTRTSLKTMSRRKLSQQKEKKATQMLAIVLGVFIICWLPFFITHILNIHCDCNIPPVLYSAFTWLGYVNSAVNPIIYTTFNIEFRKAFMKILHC
Assay [6] has as its target T3, 3-beta-hydroxysteroid-Delta(8),Delta(7)-isomerase (Cavia porcellus, UniProt Q60490).
T3 sequence (Q60490 whole entry): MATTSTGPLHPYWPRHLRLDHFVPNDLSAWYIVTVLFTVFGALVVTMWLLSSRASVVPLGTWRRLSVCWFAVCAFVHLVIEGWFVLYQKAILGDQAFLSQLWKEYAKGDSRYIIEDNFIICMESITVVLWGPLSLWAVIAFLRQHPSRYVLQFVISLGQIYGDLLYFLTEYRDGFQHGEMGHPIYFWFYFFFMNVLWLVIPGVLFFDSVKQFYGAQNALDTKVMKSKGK
The assay is described as follows: Displacement of [3H](-)-(S)-emopamil from EBP in guinea pig liver membrane. The class given is cell membranes. The procedure, abridged: as §1

The subject of assay [7] is PC-3. Kind of assay: Antiproliferative activity against human PC3 cells expressing EBP at 100 uM after 48 hrs by MTT assay. Format: functional. The settings on record: PC-3, 48 h. An outline of the steps: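 PC-3 human prostate cancer cells grown in RPMI 1640 with 10% FBS, 2 mM glutamine and penicillin/streptomycin at 37 °C under 5% CO₂. Seeded at 10 000 cells/well, then dosed the next day with solvent (ethanol, DMSO) controls. Incubated 48 h. MTT 0.5 mg/mL added for 3 h at 37 °C, formazan dissolved in DMSO, absorbance read at 570 and 630 nm. Percent inhibition at 100 µM, n ≥ 2 separate experiments.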
On the technique in general: Tetrazolium dyes change colour on reduction, which living cells bring about.

Assay [8] deals with PC-3. Kind of assay: Antiproliferative activity against human PC3 cells expressing EBP after 48 hrs by MTT assay. The class given is functional, cell-based. An outline of the steps:
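MTT read-out at 48 h in PC-3 cells grown in RPMI 1640 with 10% FBS, 2 mM glutamine, penicillin/streptomycin, 37 °C, 5% CO2. 10 000 cells/well seeded day 1, drugs added day 2 over 1–100 µM (150 or 300 µM for some references). Solvent controls included. MTT 0.5 mg/mL for 3 h, formazan dissolved in DMSO, absorbance at 570 and 630 nm.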

Assay [9] deals with PC-3. The assay is described as follows: Cytotoxicity against human PC3 cells assessed as LDH release after 24 hrs. Format: functional, cell-based. As to conditions: PC-3, 24 h. An outline of the steps:
as §2

A short description of assay [10]: Selectivity ratio of Ki for sigma 2 receptor in rat liver membrane to Ki for EBP in guinea pig liver membrane. Format: cell membranes.

A value given as a limit tells only on which side of the number the result lay.

A word on the Ki: it is a dissociation constant, usually derived from enzyme kinetics or from competition with a known ligand. By inhibition is commonly meant the change of the read-out against control, counted positive when it falls. Lower therefore signals little suppression. A word on the EC50: it is the concentration that produces a half-maximal response.

Sigma non-opioid intracellular receptor 1, sequence (Q60492 whole entry): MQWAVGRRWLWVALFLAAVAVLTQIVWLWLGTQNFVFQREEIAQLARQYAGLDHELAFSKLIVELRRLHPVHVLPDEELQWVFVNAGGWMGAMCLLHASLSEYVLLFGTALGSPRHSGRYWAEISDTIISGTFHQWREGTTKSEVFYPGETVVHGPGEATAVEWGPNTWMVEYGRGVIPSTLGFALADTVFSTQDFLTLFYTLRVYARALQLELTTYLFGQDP

Turning to `COc1ccc([C@H]2CC[C@@H](N3CCN(c4ccccn4)CC3)CC2)cc1`, the Ki worked out at 63.8 nM in [1]; 194 nM in [2]; 786 nM in [3]; 94 nM in assay [5]; 787 nM on D(2) dopamine receptor; 32.8 nM in [6]. The Ratio Ki in the assay filed under Cavia porcellus worked out at 4. Further, in the assay with PC-3 [4], the Activity is recorded as <10%.
With `Cc1ccccc1NC(=N)Nc1ccccc1C`, the inhibition constant (Ki) in assay [1] was determined as 31.1 nM; in assay [6] it was 7660 nM. In addition, 100 µM produced 27% inhibition in the assay on PC-3 [7]. Besides, the Activity in the assay on PC-3 [4] is recorded as <10%.
As for `COc1cccc2c1CCCC2CCCN1CCN(C2CCCCC2)CC1` (configuration not stated), the Ki in assay [1] was 0.34 nM; in assay [6], 8.38 nM. Besides, the EC50 with PC-3 [8] came out at 37700 nM; in the assay on PC-3 [9], 64200 nM.
Regarding `COc1cccc([C@H]2CC[C@@H](NCCOc3ccccn3)CC2)c1`, the Ki in [2] was 7.71 nM; in assay [3] it was > 850 nM; in assay [5], 373 nM; on D(2) dopamine receptor, 783 nM; in assay [6], 23.5 nM. Moreover, the Activity in the assay with PC-3 [4] is recorded as <10%.
On to `COc1cccc([C@H]2CC[C@@H](N3CCN(c4ccccn4)CC3)CC2)c1`, for which the Ki in assay [1] was 36.1 nM; in assay [2] it was 178 nM; in assay [3] it was 783 nM; in assay [5] it was 815 nM; at D(2) dopamine receptor, > 850 nM; in assay [6], 45.4 nM. For the same molecule, the Activity in the assay with PC-3 [4] is <10%.
With `COc1ccccc1[C@H]1CC[C@@H](N2CCN(c3ccccn3)CC2)CC1`, the Ki in assay [1] was 242 nM; in assay [2], 369 nM; in assay [3] it was 712 nM; in assay [5], 480 nM; on D(2) dopamine receptor it was 2120 nM; in assay [6] it was 8.15 nM. In addition, the response with PC-3 [8] was half-maximal at 19300 nM (EC50). Moreover, the Ratio Ki is 45 in the assay filed under Cavia porcellus and 30 in assay [10]. The Activity in the assay with PC-3 [4] was <10%.
In the case of `COc1cccc([C@H]2CC[C@@H](N3CCN(c4cccc5ccccc45)CC3)CC2)c1`, the Ki in [2] stood at 240 nM; in [3], 5540 nM; in assay [5] it was 74 nM; on D(2) dopamine receptor it was 1310 nM; in [6] it was 16.7 nM. Further, the Activity with PC-3 [4] is <10%.
As to `c1ccc(CCN2CCCCC2)cc1`, the Ki in assay [1] came out at 194 nM; in assay [2] it was 309 nM; in assay [6] it was 595 nM. This molecule had an inhibition at 100 µM in the assay on PC-3 [7] of 30%. The Ratio Ki was 0.5 in the assay listed under Cavia porcellus and 0.3 in [10]. For the same molecule, in the assay on PC-3 [4], the Activity is reported as <10%.
`COc1cccc([C@H]2CC[C@@H](N3CCN(c4ccccc4)CC3)CC2)c1`: the Ki in [3] was determined as 2250 nM; in [5], 183 nM; at D(2) dopamine receptor it was 2380 nM; in [6], 1710 nM. Also, the Activity in the assay on PC-3 [4] was <10%.

(Values after ChEMBL document CHEMBL1140235, “Novel 4-(4-aryl)cyclohexyl-1-(2-pyridyl)piperazines as Delta(8)-Delta(7) sterol isomerase (emopamil binding protein) selective ligands with antiproliferative activity” (J Med Chem, 2008).)
